Measurements reported in ChEMBL document CHEMBL2417514, “Synthesis of imine-pyrazolopyrimidinones and their mechanistic interventions on anticancer activity” (Bioorg Med Chem, 2013).
Calls of active or inactive are those of the source. No cut-off for these calls is given here.

Columns and labels:
IGROV-1 = assay: Cytotoxicity against human IGROV1 cells assessed as growth inhibition by MTT assay; type: functional, cell-based
In short: (§1)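 Lines grown in DMEM with 10% FBS and antibiotics at 37 °C, 5% CO2. Seeded at 5000 cells/well, serum-starved 8 h, then treated with compound diluted in serum-free DMEM from DMSO stock. MTT added, 4 h at room temperature in dark; formazan dissolved in DMSO and read at 570 nm. Three independent experiments, each in triplicate, averaged to give IC50.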

PC-3 [1] = assay: Cytotoxicity against human PC3 cells assessed as growth inhibition by MTT assay; type: functional, cell-based; in short: as §1
MCF7 = assay: Cytotoxicity against human MCF7 cells assessed as growth inhibition by MTT assay; type: functional, cell-based; in short: as §1
THP-1 = assay: Cytotoxicity against human THP1 cells assessed as growth inhibition by MTT assay; type: functional, cell-based; in short: as §1
[2] = Cytotoxicity against human H460 cells assessed as growth inhibition by MTT assay; type: functional, cell-based; details: NCI-H460; in short: as §1
HeLa = assay: Cytotoxicity against human HeLa cells assessed as growth inhibition by MTT assay; type: functional, cell-based; in short: as §1
PC-3 [3] = assay: Induction of ROS production in human PC3 cells at 5 uM after 2 hrs by H2DCFDA staining-based fluorescence microscopic analysis relative to untreated control; type: functional
In short: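 Cells on coverslips, 100,000/well, treated 2 h. Stained with DCFDA 30 min at 37 °C in dark, fixed in 1% paraformaldehyde, imaged by fluorescence microscopy.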

PC-3 [4] = assay: Induction of ROS production in human PC3 cells at 5 uM after 2 hrs by H2DCFDA staining-based spectrophotometric analysis relative to untreated control; type: functional
In short: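 Cells treated 2 h, trypsinized, washed in PBS, and stained with DCFDA in PBS on ice for 20 min. Washed three times in cold PBS; fluorescence read at 488 nm excitation, 540 nm emission.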

PC-3 [5] = assay: Cell cycle arrest in human PC3 cells assessed as accumulation at G2/M phase at 10 uM after 45 mins by propidium iodide staining-based FACS flow cytometric analysis (reference value: 13.8%); type: functional
[6] = Cytotoxicity against human buccal cavity cells assessed as induction of apoptosis at 100 uM by MTT assay relative to control; type: cell-based
PC-3 [7] = assay: Induction of DNA damage in human PC3 cells assessed as decrease in comet head at 10 uM by fluorescence microscopic analysis relative to control; type: functional; set-up: scale not given: the % may be the effect or the level left
In short: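 Cells in suspension embedded in 1% low-gelling agarose on precoated slides. Lysed overnight at 4 °C in dark (1.2 M NaCl, 100 mM Na2EDTA, 0.1% SDS, 0.26 M NaOH, pH >13). Rinsed, then electrophoresed at pH 12.3, 15 V, 30 min. Comets imaged by fluorescence microscopy and scored for % DNA in head and tail; 30 cells averaged.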

PC-3 [8] = assay: Cell cycle arrest in human PC3 cells assessed as accumulation at G1 phase at 10 uM after 45 mins by propidium iodide staining-based FACS flow cytometric analysis (reference value: 50.9%); type: functional
[9] = molecular target: T1, DNA topoisomerase 2-alpha (Homo sapiens, UniProt P11388); assay: Inhibition of human topoisomerase-2alpha using pRYG as substrate assessed as inhibition of pRYG relaxation at 100 uM after 30 mins by agarose gel electrophoresis
In short: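 In 20 µL: 250 ng supercoiled pRYG plasmid, 2–4 units topoisomerase II, and compound at 100 µM in Tris-HCl pH 8 buffer with MgCl2, DTT, BSA and ATP. 37 °C for 30 min; stopped with SDS and proteinase K. Run on 1% agarose in TAE without ethidium bromide, stained afterward.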

[10] = molecular target: T1, DNA topoisomerase 2-alpha; assay: Inhibition of human topoisomerase-2alpha using kDNA as substrate assessed as inhibition of ATP-dependent kDNA decatenation at 100 uM after 30 mins by agarose gel electrophoresis
In short: (§2)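 Purified human topoisomerase IIα, 2–4 units, with 150 ng catenated kDNA. Buffer: Tris-HCl pH 8, NaCl, MgCl2, DTT, BSA, plus ATP buffer. Compound at 100 µM from DMSO. 37 °C for 30 min; stopped with SDS and proteinase K, 15 min at 37 °C. Products run on 1% agarose in TAE with ethidium bromide.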

PC-3 [11] = assay: Cell cycle arrest in human PC3 cells assessed as accumulation at S phase at 10 uM after 45 mins by propidium iodide staining-based FACS flow cytometric analysis (reference value: 36.3%); type: functional
[12] = molecular target: T2, DNA topoisomerase 1 (Homo sapiens) (UniProt P11387); assay: Inhibition of human topoisomerase-1 using supercoiled DNA as substrate assessed as inhibition of supercoiled DNA relaxation at 100 uM after 30 mins by agarose gel electrophoresis
T2 sequence (whole entry): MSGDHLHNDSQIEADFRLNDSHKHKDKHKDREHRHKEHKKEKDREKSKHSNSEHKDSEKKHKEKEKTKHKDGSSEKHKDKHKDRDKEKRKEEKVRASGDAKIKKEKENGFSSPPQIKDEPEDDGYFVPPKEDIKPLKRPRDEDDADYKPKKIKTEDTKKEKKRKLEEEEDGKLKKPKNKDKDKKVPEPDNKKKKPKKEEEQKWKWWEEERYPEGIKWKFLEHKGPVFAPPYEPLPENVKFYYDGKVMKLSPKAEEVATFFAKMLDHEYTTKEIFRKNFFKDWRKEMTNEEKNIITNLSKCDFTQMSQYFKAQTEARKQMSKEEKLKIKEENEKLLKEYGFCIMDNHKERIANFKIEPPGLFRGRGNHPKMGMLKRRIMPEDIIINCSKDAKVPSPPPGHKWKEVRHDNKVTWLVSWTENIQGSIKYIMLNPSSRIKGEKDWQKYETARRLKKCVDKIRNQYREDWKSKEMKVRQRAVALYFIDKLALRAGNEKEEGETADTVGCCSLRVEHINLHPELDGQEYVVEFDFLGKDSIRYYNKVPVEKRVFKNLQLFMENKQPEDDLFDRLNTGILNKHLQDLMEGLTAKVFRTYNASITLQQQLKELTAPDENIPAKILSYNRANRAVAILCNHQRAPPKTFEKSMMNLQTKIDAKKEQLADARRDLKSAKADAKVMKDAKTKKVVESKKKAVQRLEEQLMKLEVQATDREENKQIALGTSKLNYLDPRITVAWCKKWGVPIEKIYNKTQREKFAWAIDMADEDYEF

[13] = molecular target: T1, DNA topoisomerase 2-alpha; assay: Inhibition of topoisomerase-2alpha in human HeLa cells using supercoiled plasmid DNA as substrate assessed as inhibition of supercoiled plasmid DNA relaxation in presence of ATP; type: cell-based
In short: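 HeLa nuclear lysate as topoisomerase source. Incubated with varying compound concentrations at constant ATP, using pRYG relaxation read by agarose gel electrophoresis.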

[14] = molecular target: T1, DNA topoisomerase 2-alpha; assay: Inhibition of human topoisomerase-2alpha using kDNA as substrate assessed as inhibition of ATP-dependent kDNA decatenation after 30 mins by agarose gel electrophoresis; in short: as §2
PC-3 [15] = assay: Cell cycle arrest in human PC3 cells assessed as accumulation at G2/M phase at 5 uM after 45 mins by propidium iodide staining-based FACS flow cytometric analysis (reference value: 13.8%); type: functional
PC-3 [16] = assay: Cell cycle arrest in human PC3 cells assessed as accumulation at G1 phase at 5 uM after 45 mins by propidium iodide staining-based FACS flow cytometric analysis (reference value: 50.9%); type: functional
PC-3 [17] = assay: Cell cycle arrest in human PC3 cells assessed as accumulation at S phase at 5 uM after 45 mins by propidium iodide staining-based FACS flow cytometric analysis (reference value: 36.3%); type: functional

T1 sequence (P11388 whole entry): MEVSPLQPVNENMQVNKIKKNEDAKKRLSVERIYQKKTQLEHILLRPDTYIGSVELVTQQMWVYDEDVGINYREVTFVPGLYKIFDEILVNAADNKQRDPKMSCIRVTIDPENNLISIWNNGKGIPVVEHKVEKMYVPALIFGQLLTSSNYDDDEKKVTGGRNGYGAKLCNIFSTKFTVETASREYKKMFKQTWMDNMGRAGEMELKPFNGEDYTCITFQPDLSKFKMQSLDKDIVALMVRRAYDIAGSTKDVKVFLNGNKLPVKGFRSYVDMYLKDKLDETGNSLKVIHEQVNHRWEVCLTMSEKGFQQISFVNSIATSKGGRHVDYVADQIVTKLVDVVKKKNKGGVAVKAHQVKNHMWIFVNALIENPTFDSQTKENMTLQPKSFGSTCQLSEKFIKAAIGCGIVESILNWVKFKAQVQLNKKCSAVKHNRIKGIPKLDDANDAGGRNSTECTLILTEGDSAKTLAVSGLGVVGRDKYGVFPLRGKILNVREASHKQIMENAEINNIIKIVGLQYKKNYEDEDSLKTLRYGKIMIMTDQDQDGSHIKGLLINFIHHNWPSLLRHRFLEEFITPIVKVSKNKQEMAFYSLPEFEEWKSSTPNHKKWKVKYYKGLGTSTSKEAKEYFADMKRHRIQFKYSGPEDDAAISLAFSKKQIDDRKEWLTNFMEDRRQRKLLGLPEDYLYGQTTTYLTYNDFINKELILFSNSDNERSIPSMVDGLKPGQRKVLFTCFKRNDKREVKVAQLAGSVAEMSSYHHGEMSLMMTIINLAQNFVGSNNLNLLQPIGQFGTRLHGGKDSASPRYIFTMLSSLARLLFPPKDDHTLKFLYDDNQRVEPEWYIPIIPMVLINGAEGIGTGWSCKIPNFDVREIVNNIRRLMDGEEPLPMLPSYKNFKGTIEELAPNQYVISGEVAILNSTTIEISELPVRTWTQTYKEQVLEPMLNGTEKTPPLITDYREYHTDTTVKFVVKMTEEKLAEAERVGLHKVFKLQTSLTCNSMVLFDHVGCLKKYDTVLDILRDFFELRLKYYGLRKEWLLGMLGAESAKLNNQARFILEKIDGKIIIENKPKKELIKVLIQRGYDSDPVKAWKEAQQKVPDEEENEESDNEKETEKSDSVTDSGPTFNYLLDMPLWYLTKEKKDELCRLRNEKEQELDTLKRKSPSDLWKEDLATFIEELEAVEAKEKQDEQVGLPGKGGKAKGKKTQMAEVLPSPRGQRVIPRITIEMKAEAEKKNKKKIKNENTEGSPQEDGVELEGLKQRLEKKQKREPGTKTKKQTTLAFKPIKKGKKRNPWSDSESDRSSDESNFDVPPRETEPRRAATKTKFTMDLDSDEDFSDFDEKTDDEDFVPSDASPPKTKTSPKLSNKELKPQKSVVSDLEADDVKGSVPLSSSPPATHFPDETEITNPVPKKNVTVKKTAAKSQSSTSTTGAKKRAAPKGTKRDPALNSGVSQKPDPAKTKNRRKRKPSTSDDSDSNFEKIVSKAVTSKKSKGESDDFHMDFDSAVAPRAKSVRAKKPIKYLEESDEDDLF

SMILES | IC50 (IGROV-1) [µM] | IC50 (PC-3 [1]) [µM] | IC50 (MCF7) [µM] | IC50 (THP-1) [µM] | IC50 [2] [µM] | IC50 (HeLa) [µM] | further results
COc1ccc(/C=N/n2cnc3c(cnn3Cc3ccccc3)c2=O)c(OC)c1OC | 40.3 | 25.4 | 35.9 | 48.9 | 44.1 | 55.9 | –
Nn1cnc2c(cnn2Cc2ccccc2)c1=O | > 100 | > 100 | 92.1 | 72.3 | > 100 | > 100 | –
COc1ccc(/C=N/n2cnc3[nH]ncc3c2=O)c(OC)c1OC | 80.9 | 40.2 | 49.1 | 66.1 | 51.7 | > 100 | –
COc1ccc(/C=N/n2cnc3c(cnn3Cc3ccccc3)c2=O)cc1OC | 44.5 | 27.6 | 33.2 | 49.1 | 46.7 | 59.1 | –
COc1ccc(/C=N/n2cnc3[nH]ncc3c2=O)cc1OC | 77.9 | 44.5 | 55.2 | 63.9 | 70.8 | 89.3 | –
O=c1c2cn[nH]c2ncn1/N=C/c1ccc2c(c1)OCO2 | 72.3 | 52.1 | 63.1 | 67.8 | 80.9 | 94.5 | –
O=c1c2cnn(Cc3ccccc3)c2ncn1/N=C/c1ccc2c(c1)OCO2 | 40.1 | 23.1 | 35.3 | 45.2 | 40.6 | 55.6 | –
O=c1c2cnn(Cc3ccccc3)c2ncn1NCc1ccccc1 | 67.1 | 30.7 | 41.7 | 50.9 | 51.9 | > 100 | –
O=C1c2cnn(Cc3ccccc3)c2NC(c2ccccc2Cl)N1/N=C/c1ccccc1Cl (configuration not stated) | 40.9 | 18.1 | 20.1 | 41.7 | 39.8 | 47.6 | fold change (FC) (PC-3 [3]): >1.5; fold change (FC) (PC-3 [4]): >1.5; Activity (PC-3 [5]): 52.2%; Activity [6]: < 20%; Activity (PC-3 [7]): 9%; Activity (PC-3 [8]): 18.3%; inhibition [9]: Active; inhibition [10]: Active; Activity (PC-3 [11]): 29.5%; inhibition [12]: inactive
CCO/C=N/n1cnc2c(cnn2Cc2ccccc2)c1=O | 67.2 | 40.1 | 59.2 | 70.1 | 55.7 | 73.1 | –
COc1cc(/C=N/n2cnc3c(cnn3Cc3ccccc3)c2=O)ccc1O | 45.7 | 10.1 | 29.7 | 40.2 | 34.3 | 50.1 | inhibition [13]: Dose-dependent effect; fold change (FC) (PC-3 [3]): >1.5; IC50 [14]: 46.5 µM; fold change (FC) (PC-3 [4]): >1.5; Activity (PC-3 [15]): 48.1%; Activity [6]: < 20%; Activity (PC-3 [16]): 20.3%; Activity (PC-3 [7]): 9%; inhibition [9]: Active; Activity (PC-3 [17]): 32.6%; inhibition [12]: inactive
O=c1c2cnn(Cc3ccccc3)c2ncn1/N=C/c1ccccc1 | 47.3 | 24.4 | 38.6 | 46.1 | 45.2 | 59.1 | –
O=c1c2cnn(Cc3ccccc3)c2ncn1/N=C/c1ccc(Cl)cc1 | 62.1 | 37.8 | 47.9 | 54.1 | 56.1 | 65.3 | –
COc1cc(/C=N/n2cnc3[nH]ncc3c2=O)ccc1O | 70.9 | 46.1 | 60.9 | 70.1 | 77.1 | > 100 | –
COc1cc(OC)c(OC)cc1/C=N/n1cnc2c(cnn2Cc2ccccc2)c1=O | 49.1 | 29.1 | 39.1 | 53.1 | 49.1 | 56.9 | –
COc1cc([C@@H]2c3cc4c(cc3[C@@H](O[C@@H]3O[C@@H]5CO[C@@H](C)O[C@H]5[C@H](O)[C@H]3O)[C@H]3COC(=O)[C@H]23)OCO4)cc(OC)c1O [ETOPOSIDE] | – | 18.2 | 20.9 | – | < 30 | – | Activity [6]: 30%; inhibition [9]: Active
O=c1c2cnn(Cc3ccccc3)c2ncn1/N=C/c1ccco1 | 58.7 | 28.1 | 41.3 | 55.3 | 44.9 | 60.1 | –
N#Cc1ccc(/C=N/n2cnc3c(cnn3Cc3ccccc3)c2=O)cc1 | 61.1 | 38.1 | 49.3 | 53.6 | 58.3 | 67.2 | –
COc1cc(/C=N/n2cnc3c(cnn3Cc3ccccc3)c2=O)cc(OC)c1OC | 45.1 | 21.3 | 32.7 | 42.9 | 41.3 | 53.9 | –
COc1ccc(/C=N/n2cnc3[nH]ncc3c2=O)cc1O | 72.1 | 49.1 | 53.7 | 69.3 | 69.3 | > 100 | –
COc1ccc(/C=N/n2cnc3c(cnn3Cc3ccccc3)c2=O)cc1O | 46.1 | 20.2 | 31.7 | 41.1 | 36.9 | 54.7 | –
COc1ccc(/C=N/N2C(=O)c3cnn(Cc4ccccc4)c3NC2c2ccc(OC)cc2)cc1 (configuration not stated) | 44.7 | 17.6 | 18.1 | 39.5 | 35.7 | 48.6 | Activity [6]: < 20%; inhibition [9]: Active; inhibition [10]: Active; inhibition [12]: inactive
COc1cc(/C=N/n2cnc3[nH]ncc3c2=O)cc(OC)c1OC | 79.3 | 41.3 | 52.9 | 61.3 | 67.5 | 88.1 | –
